Reference: ChEMBL document CHEMBL5712078, “BRD9 Inhibition, Alone or in Combination with Cytostatic Compounds as a Therapeutic Approach in Rhabdoid Tumors” (Int J Mol Sci, 2017)
pIC50: −log10 of the molar value. Calls of active or inactive are those of the source. The calls are words filed in the database; no cut-off is given here.

Experiments:
CHLA-266 [1] = experiment: Induction of cell cycle arrest in human CHLA-266 cells assessed as accumulation of cells at G1 phase at 10 uM incubated for 72 hrs by flow cytometry analysis (Rvb =74.1+/-3.2%); format: functional
How it was run: (§1)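 Cell cycle. Seeding and 72 h treatment as for the apoptosis assay, with I-BRD9 or BI-9564 at 0, 5, 10 or 20 µM final. A 100 µL cell suspension was stained with DAPI and read by flow cytometry. Percentage of cells in G1, n ≥3, mean ± SD, one-way ANOVA versus control.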

CHLA-266 [2] = experiment: Cytotoxicity against human CHLA-266 cells assessed as change in cell viability at 5 to 20 uM treated for 72 hrs; format: functional, cell-based; settings: dose 5-20 µM
How it was run: (§2)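 Annexin V/PI flow assay. G401 at 10,000 cells/mL and BT12 or Chla266 at 30,000 cells/mL were seeded in 12-well plates. Next day medium was replaced with medium holding I-BRD9 or BI-9564 at 0, 5, 10 or 20 µM final for 72 h. Cells were washed in PBS, stained with FITC-Annexin V and propidium iodide for 15 min in the dark at room temperature, then read by flow cytometry. Percentage of dead cells, n ≥3, mean ± SD, one-way ANOVA versus control.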

BT-12 [3] = experiment: Induction of apoptosis in human BT-12 cells assessed as necrotic cells at 10 uM incubated for 72 hrs by flow cytometry analysis (reference value: 10.1+/-2.2%); format: functional; how it was run: as §2
BT-12 [4] = experiment: Induction of apoptosis in human BT-12 cells assessed as necrotic cells at 20 uM incubated for 72 hrs by flow cytometry analysis (Rvb=10.1+/-2.2%); format: functional; how it was run: as §2
CHLA-266 [5] = experiment: Induction of apoptosis in human CHLA-266 cells assessed as necrotic cells at 20 uM incubated for 72 hrs by flow cytometry analysis (Rvb= 5.4+/-1.0 %); format: functional; how it was run: as §2
G-401 [6] = experiment: Induction of apoptosis in human G-401 cells assessed as necrotic cells at 20 uM incubated for 72 hrs by flow cytometry analysis (Rvb= 6.2+/-0.8 %); format: functional; how it was run: as §2
G-401 [7] = experiment: Induction of apoptosis in human G-401 cells assessed as necrotic cells at 10 uM incubated for 72 hrs by flow cytometry analysis (Rvb= 6.2+/-0.8 %); format: functional; how it was run: as §2
G-401 [8] = experiment: Induction of apoptosis in human G-401 cells assessed as necrotic cells incubated for 72 hrs by flow cytometry analysis; format: functional, cell-based; settings: dose 5-20 µM; how it was run: as §2
CHLA-266 [9] = experiment: Induction of apoptosis in human CHLA-266 cells assessed as necrotic cells at 10 uM incubated for 72 hrs by flow cytometry analysis (Rvb= 5.4+/-1.0 %); format: functional; how it was run: as §2
BT-12 [10] = experiment: Induction of apoptosis in human BT-12 cells assessed as necrotic cells at 5 uM incubated for 72 hrs by flow cytometry analysis (reference value: 10.1+/-2.2%); format: functional; how it was run: as §2
CHLA-266 [11] = experiment: Induction of apoptosis in human CHLA-266 cells assessed as necrotic cells incubated for 72 hrs by flow cytometry analysis; format: functional, cell-based; settings: dose 5-20 µM; how it was run: as §2
[12] = Anti-proliferative activity against human KD cells assessed as cell viability incubated for 72 hrs by MTT assay; format: functional, cell-based
How it was run: (§3)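 MTT proliferation assay. Cells were seeded at 3000 (BT16, KD, G401) or 5000 (BT12, Chla266) cells per well and drug was added after 24 h, final 0.001–100 µM. Read at 72 or 144 h; 144 h wells got fresh medium and drug on day 3. MTT for 3 h, formazan dissolved in isopropanol/0.04 N HCl, absorbance at 570/630 nm. Technical triplicates, ≥3 independent runs, IC50 derived.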

CHLA-266 [13] = experiment: Induction of cell cycle arrest in human CHLA-266 cells assessed as accumulation of cells at G1 phase incubated for 72 hrs by flow cytometry analysis; format: functional, cell-based; settings: dose 5-20 µM
How it was run: (§4)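 72 h DAPI flow-cytometry cell-cycle assay. Chla266 in IMDM/20% FBS seeded at 30,000 cells/mL; G401 in DMEM/10% FBS at 10,000 cells/mL; 1 mL/well, 37 °C, 5% CO2. Next day the medium was replaced with inhibitor at final 0, 5, 10 or 20 µM. Cells were harvested, PBS-washed, and the G1 percentage was read. n ≥ 3, mean ± SD, one-way ANOVA vs control.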

BT-12 [14] = experiment: Induction of cell cycle arrest in human BT-12 cells assessed as accumulation of cells at G1 phase at 10 uM incubated for 72 hrs by flow cytometry analysis (reference value: 65+/-3.9%); format: functional; how it was run: as §1
G-401 [15] = experiment: Anti-proliferative activity against human G-401 cells assessed as cell viability incubated for 144 hrs by MTT assay; format: functional, cell-based; settings: G-401, 144 h; how it was run: as §3
BT-12 [16] = experiment: Anti-proliferative activity against human BT-12 cells assessed as cell viability incubated for 72 hrs by MTT assay; format: functional, cell-based; settings: BT-12, 72 h; how it was run: as §3
G-401 [17] = experiment: Induction of cell cycle arrest in human G-401 cells assessed as accumulation of cells at G1 phase at 10 uM incubated for 72 hrs by flow cytometry analysis (reference value: 51.7+/-2%); format: functional; how it was run: as §4
CHLA-266 [18] = experiment: Induction of cell cycle arrest in human CHLA-266 cells assessed as accumulation of cells at G1 phase at 20 uM incubated for 72 hrs by flow cytometry analysis (reference value: 74.1+/-3.2%); format: functional; how it was run: as §1
BT-12 [19] = experiment: Induction of cell cycle arrest in human BT-12 cells assessed as accumulation of cells at G1 phase at 20 uM incubated for 72 hrs by flow cytometry analysis (reference value: 65+/-3.9%); format: functional; how it was run: as §1
G-401 [20] = experiment: Induction of cell cycle arrest in human G-401 cells assessed as accumulation of cells at G1 phase at 5 uM incubated for 72 hrs by flow cytometry analysis (reference value: 51.7+/-2%); format: functional; how it was run: as §4
CHLA-266 [21] = experiment: Induction of cell cycle arrest in human CHLA-266 cells assessed as accumulation of cells at G1 phase at 5 uM incubated for 72 hrs by flow cytometry analysis (reference value: 74.1+/-3.2%); format: functional; how it was run: as §1
CHLA-266 [22] = experiment: Induction of apoptosis in human CHLA-266 cells assessed as necrotic cells at 5 uM incubated for 72 hrs by flow cytometry analysis (Rvb= 5.4+/-1.0%); format: functional; how it was run: as §2
[23] = Anti-proliferative activity against human BT-16 cells assessed as cell viability incubated for 72 hrs by MTT assay; format: functional, cell-based; settings: BT-16, 72 h; how it was run: as §3
CHLA-266 [24] = experiment: Anti-proliferative activity against human CHLA-266 cells assessed as cell viability incubated for 144 hrs by MTT assay; format: functional, cell-based; settings: CHLA-266, 144 h; how it was run: as §3
G-401 [25] = experiment: Anti-proliferative activity against human G-401 cells assessed as cell viability incubated for 72 hrs by MTT assay; format: functional, cell-based; settings: G-401, 72 h; how it was run: as §3
[26] = Anti-proliferative activity against human KD cells assessed as cell viability incubated for 144 hrs by MTT assay; format: functional, cell-based; how it was run: as §3
BT-12 [27] = experiment: Anti-proliferative activity against human BT-12 cells assessed as cell viability incubated for 144 hrs by MTT assay; format: functional, cell-based; settings: BT-12, 144 h; how it was run: as §3
BT-12 [28] = experiment: Induction of apoptosis in human BT-12 cells assessed as necrotic cells incubated for 72 hrs by flow cytometry analysis; format: functional, cell-based; settings: dose 5-20 µM; how it was run: as §2
G-401 [29] = experiment: Induction of cell cycle arrest in human G-401 cells assessed as accumulation of cells at G1 phase incubated for 72 hrs by flow cytometry analysis; format: functional, cell-based; settings: dose 5-20 µM; how it was run: as §4
CHLA-266 [30] = experiment: Anti-proliferative activity against human CHLA-266 cells assessed as cell viability incubated for 72 hrs by MTT assay; format: functional, cell-based; settings: CHLA-266, 72 h; how it was run: as §3
BT-12 [31] = experiment: Induction of cell cycle arrest in human BT-12 cells assessed as accumulation of cells at G1 phase incubated for 72 hrs by flow cytometry analysis; format: functional, cell-based; settings: dose 5-20 µM; how it was run: as §1
G-401 [32] = experiment: Induction of apoptosis in human G-401 cells assessed as necrotic cells at 5 uM incubated for 72 hrs by flow cytometry analysis (Rvb= 6.2+/-0.8 %); format: functional; how it was run: as §2
BT-12 [33] = experiment: Induction of cell cycle arrest in human BT-12 cells assessed as accumulation of cells at G1 phase at 5 uM incubated for 72 hrs by flow cytometry analysis (reference value: 65+/-3.9%); format: functional; how it was run: as §1

With `COc1cc(-c2cn(C)c(=O)c3cnccc23)c(OC)cc1CN(C)C` the Activity (CHLA-266 [1]) was 81.2%, the Activity (CHLA-266 [2]) was “Active” and the Activity (BT-12 [3]) was 15.9%. The Activity (BT-12 [4]) was 17.3%, the Activity (CHLA-266 [5]) was 12.9% and the Activity (G-401 [6]) was 7.6%. For the same molecule, the Activity (G-401 [7]) was 7.3%, the Activity (G-401 [8]) was “Dose-Dependent Effect” and the Activity (CHLA-266 [9]) was 11%. The Activity (BT-12 [10]) was 14.2%, the Activity (CHLA-266 [11]) was “Dose-Dependent Effect” and the pIC50 [12] was 4.65. For the same molecule, the Activity (CHLA-266 [13]) was “Dose-Dependent Effect”, the Activity (BT-12 [14]) was 74% and the pIC50 (G-401 [15]) was 4.97. It also gave a pIC50 (BT-12 [16]) of under 4.00, an Activity (G-401 [17]) of 59.5% and an Activity (CHLA-266 [18]) of 83.6%. It also gave an Activity (BT-12 [19]) of 78.9%, an Activity (G-401 [20]) of 57.6% and an Activity (CHLA-266 [21]) of 80%. For the same molecule, the Activity (CHLA-266 [22]) was 10%, the pIC50 [23] was 4.80 and the pIC50 (CHLA-266 [24]) was 4.47. For the same molecule, the pIC50 (G-401 [25]) was 4.90, the pIC50 [26] was 4.97 and the pIC50 (BT-12 [27]) was 4.76. The Activity (BT-12 [28]) was “Dose-Dependent Effect”, the Activity (G-401 [29]) was “Dose-Dependent Effect” and the pIC50 (CHLA-266 [30]) was under 4.00. The Activity (BT-12 [31]) was “Dose-Dependent Effect”, the Activity (G-401 [32]) was 6.8% and the Activity (BT-12 [33]) was 73.1%.
